High-throughput results as filed in PubChem BioAssay.
KCNK3 inh – human KCNK3 channel inhibitors, primary screen, CHO cells, FluxOR thallium flux, B-score; Potassium channel subfamily K member 3 (Homo sapiens), O14649; FluxOR fluorescence; active compounds read low; B-score at 10 µM; hit rate 0.84% among 340,000;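 active = B-score under library mean minus 4 SD, starting fluorescence ratio at most library mean plus 5 SD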;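 note: more negative B-score means stronger inhibition of thallium flux through KCNK3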
Kir21 block – inhibitors of mouse Kir2.1 inward-rectifier potassium channel; B-score at 10 µM; hit rate 0.85% among 310,000; HEK293-Kir2.1, FluxOR thallium flux fluorescence; active compounds read low;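 active = fluorescence ratio B-score at or below minus 3 SD of library scores, with starting-brightness B-score within 2 SD, cut at about -4.2 in these data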;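 note: channel flux triggered by added potassium and thallium sulfate stimulus; B-score of peak minus minimum fluorescence over baseline after thallium stimulus; more negative B-score means stronger Kir2.1 block with less thallium influx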
Target sequence (P35561 whole entry, looked up): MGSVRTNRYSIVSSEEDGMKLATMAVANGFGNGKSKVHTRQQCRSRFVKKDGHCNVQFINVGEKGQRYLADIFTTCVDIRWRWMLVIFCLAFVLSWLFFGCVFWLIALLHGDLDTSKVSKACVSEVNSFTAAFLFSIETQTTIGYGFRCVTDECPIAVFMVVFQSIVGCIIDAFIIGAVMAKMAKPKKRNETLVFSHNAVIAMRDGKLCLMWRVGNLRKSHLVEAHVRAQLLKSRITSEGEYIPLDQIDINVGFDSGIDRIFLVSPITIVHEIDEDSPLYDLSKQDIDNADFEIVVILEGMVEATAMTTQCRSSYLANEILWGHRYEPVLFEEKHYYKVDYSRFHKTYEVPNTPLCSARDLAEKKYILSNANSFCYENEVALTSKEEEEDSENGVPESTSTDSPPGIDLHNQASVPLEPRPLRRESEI
KCNK9 inh-1 – KCNK9 potassium channel inhibitors, primary screen, HEK293 cells, thallium flux; Potassium channel subfamily K member 9 (Homo sapiens), Q9NPC2; FluxOR thallium flux fluorescence; active compounds read low; B-score at 10 µM; hit rate 1.2% among 310,000; AID 488922, 2010;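 active = ratio B-score over 3 SD below the library mean, with starting fluorescence within 5 SD of its mean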;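 note: negative B-score means less thallium flux so channel inhibition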
Target sequence (Q9NPC2 whole entry, looked up): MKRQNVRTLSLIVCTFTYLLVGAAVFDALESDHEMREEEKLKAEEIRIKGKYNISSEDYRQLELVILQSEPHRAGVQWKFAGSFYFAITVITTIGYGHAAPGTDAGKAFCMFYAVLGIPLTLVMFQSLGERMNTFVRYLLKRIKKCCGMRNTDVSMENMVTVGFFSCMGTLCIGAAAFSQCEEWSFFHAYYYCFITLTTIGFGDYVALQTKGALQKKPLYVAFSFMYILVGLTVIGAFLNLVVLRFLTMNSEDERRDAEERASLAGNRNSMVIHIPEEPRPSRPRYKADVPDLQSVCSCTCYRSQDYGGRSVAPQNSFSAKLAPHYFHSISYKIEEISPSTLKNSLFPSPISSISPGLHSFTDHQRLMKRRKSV
KCNQ1 pot – potentiators or activators of KCNQ1 channel, primary screen, cell-based, thallium flux, high-throughput | hit rate 0.35% among 310,000 | B-score at 10 µM | CHO-K1 KCNQ1, thallium flux FluxOR fluorescence; active compounds read high;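 active = fluorescence ratio B-score, a plate-corrected score, at least three library SD, with initial intensity B-score within 5 SD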
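System: Stable KCNQ1 CHO-K1 line | Incubation: 90 min dye loading and 20 min compound exposure, both at room temperature | Measure: Ratio B score | Medium: Assay buffer for compound exposure, DMSO matched across wells | Compound dosing: Single-concentration screen | Probe or stimulus: K+/Tl+ depolarizing stimulus | Measured by: Kinetic FluxOR fluorescence, 10 s baseline plus 110 s post-stimulus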
KCNQ1 block – inhibitors of human KCNQ1 channel, primary screen, cell-based, thallium flux, high-throughput. Potassium voltage-gated channel subfamily KQT member 1 (Homo sapiens), P51787. CHO-K1 KCNQ1, FluxOR thallium flux fluorescence; active compounds read high. B-score at 10 µM. hit rate 1.3% among 310,000. AID 2642, 2010;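 active = compounds whose thallium flux B-score, printed positive for inhibition, exceeds three library SD while starting fluorescence stays within three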;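 note: channel opened by potassium depolarization with thallium stimulus after 20 min compound exposure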
hERG protect – hERG rescue from dofetilide block, primary screen, cell-based, CHO-hERG, FluxOR thallium flux, dofetilide IC70; Voltage-gated inwardly rectifying potassium channel KCNH2 (Homo sapiens), Q12809; dofetilide IC70 present; activation (rescue from dofetilide block), less the hit threshold, % at 10 µM; hit rate 0.51% among 310,000; AID 1511, 2009;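 active = activation above the mean of controls blocked by dofetilide plus 5 SD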;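 note: thallium influx through hERG after potassium depolarization seen as dye fluorescence rise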
hERG inh – hERG channel inhibition, counter-screen for Kir2.1 inhibitor project, cell-based, thallium flux; hit rate 20% among 320; AID 2236, 2010; inhibition, % at 10 µM; shares compounds with Kir21 block; hERG-expressing cells;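 note: host cells are CHO cells stably expressing hERG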
KCNK9 inh-2 – KCNK9 channel inhibition, selectivity assay for Kir2.1 inhibitor project, cell-based. shares compounds with Kir21 block. hit rate 5% among 320. inhibition, % at 10 µM. KCNK9-expressing cells, ion flux inhibition
Kir21 ephys inh – mouse Kir2.1 channel blockers, Kir2.1 inhibitor project, cell-based, secondary, automated electrophysiology | hit rate 71% among 320 | inhibition, % at 25 µM | Kir2.1 cells, automated patch-clamp current inhibition | shares compounds with Kir21 block
KCNQ1 inh valid – KCNQ1 potassium channel inhibitors, confirmation, cell-based, Tl flux, duplicate; shares compounds with KCNQ1 block; AID 588353, 2011; hit rate 93% among 1,600; KCNQ1 cell line, FluxOR thallium flux fluorescence; inhibition, % at 10 µM;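 active = primary screen active, with duplicate mean exceeding buffer control mean plus 3 SD of buffer wells, cut at about 28% in these data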;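 note: 0% = buffer control ratio and 100% = XE991 inhibitor control ratio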
CHO Tl flux – thallium flux effects in parental CHO cells, counter-screen for KCNQ1 inhibitor project, cell-based, Tl flux; parental CHO-K1, FluxOR thallium flux fluorescence ratio; active compounds read low; zero means no signal rise above baseline; shares compounds with KCNQ1 block; hit rate 21% among 1,600; fluorescence ratio (Tl flux) at 10 µM;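 active = mean of duplicate thallium-flux fluorescence ratios in parental host cells more than 5 SD below the buffer control mean, cut at about 0.38 in these data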;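 note: ratio is peak minus minimum fluorescence divided by baseline fluorescence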
KCNQ1 APC inh – KCNQ1 channel inhibitors, confirmation, orthogonal assay, cell-based, automated electrophysiology. shares compounds with KCNQ1 block. calls only at 10 µM. hit rate 20% among 490. KCNQ1-CHO cells, automated patch clamp current;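 active = KCNQ1 current drop exceeding 3 SD of negative control wells, seen in both duplicate runs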;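 note: steady state current during a 2 s step from -80 to +40 mV; negative values mean current inhibition and positive values mean potentiation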
KCNQ2 inh – KCNQ2 channel inhibition, selectivity assay for KCNQ1 inhibitor project, cell-based; hit rate 71% among 1,600; shares compounds with KCNQ1 block; inhibition, % at 10 µM; KCNQ2 cells, FluxOR thallium flux fluorescence;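 active = mean percent inhibition of the KCNQ2 thallium signal more than 5 SD above the buffer-only control wells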;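 note: KCNQ2 expressed in CHO cells; 0% = buffer control wells and 100% = XE-991 inhibitor control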
KCNQ1-KCNE1 inh – KCNQ1/KCNE1 channel inhibition, selectivity assay for KCNQ1 inhibitor project, CHO-K1 cells, thallium flux, FluxOR; hit rate 77% among 1,600; AID 652147, 2013; shares compounds with KCNQ1 block; inhibition, % at 10 µM; FluxOR thallium flux fluorescence;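 active = mean percent inhibition of duplicate wells above the buffer-only control mean plus 3 SD of those controls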;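 note: 0% = buffer only wells and 100% = XE-991 inhibitor control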
KCNK9 block conf – KCNK9 potassium channel inhibitors, confirmation, HEK293 cells, thallium flux, duplicate | shares compounds with KCNK9 inh-1 | FluxOR thallium flux fluorescence | inhibition, % at 10 µM | hit rate 43% among 4,900 | AID 492992, 2010;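 active = thallium signal inhibited by more than 5 SD of the compound-free buffer control wells, on both duplicate plates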;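 note: 0% = assay buffer control wells without compound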
Kir2-1 spec – mouse Kir2.1 channel inhibition, confirmation, selectivity assay for KCNK9 modulator project, cell-based, HEK293, thallium flux | shares compounds with KCNK9 inh-1 | Kir2.1 cells, FluxOR thallium flux fluorescence | inhibition, % at 10 µM | hit rate 4% among 4,900 | AID 492993, 2010;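 active = thallium signal drop more than 5 SD beyond the mean of the no-compound control wells, seen in both duplicate plates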;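 note: signal is fluorescence rise after thallium addition divided by baseline fluorescence; plate controls were assay buffer only for no effect and full block by chlorpromazine control for full effect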
KCNK9 uninduced – thallium flux in non-induced HEK293 cells, confirmation, counter-screen for KCNK9 inhibitor project, cell-based, second counter screen, non-induced KCNK9-HEK293 | shares compounds with KCNK9 inh-1 | FluxOR thallium flux | inhibition, % at 10 µM | hit rate 40% among 4,900 | AID 492997, 2010;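 active = thallium signal drop beyond 5 SD of the untreated control mean, on both duplicate plates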;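 note: plate controls were buffer only IC0 wells for no effect and SID17386958 at its maximal inhibitory level for full effect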
KCNK3 inh conf – retest of human KCNK3 channel inhibitors, confirmation, CHO cells, FluxOR thallium flux, triplicate; shares compounds with KCNK3 inh; FluxOR fluorescence; 0% buffer, 100% carvedilol maximal block; ratio percent of control, % at 10 µM; hit rate 99% among 2,400;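 active = ratio percent of control, averaged over triplicates, above buffer control mean plus 5 SD, cut at about 64% in these data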;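 note: ratio is the fluorescence rise from min to max over baseline after thallium stimulus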
KCNK3 uninduced – thallium flux inhibition in non-induced cells, primary screen, counter-screen for KCNK3 inhibitor project, cell-based, non-induced KCNK3 line, FluxOR thallium, triplicate | hit rate 40% among 2,400 | AID 651747, 2012 | non-induced KCNK3 parental cells; active compounds read low | shares compounds with KCNK3 inh | thallium flux ratio (lower = more inhibition) at 10 µM;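 active = thallium flux ratio, averaged over three wells, more than 5 SD below the buffer control mean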;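 note: host cells are CHO cells without KCNK3 induction; ratio is peak minus trough fluorescence over baseline then normalized to buffer controls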
Starred values were filed as active, the others as inactive; i = inactive; ? = inconclusive; nt = no result shown. An excerpt weighted towards active compounds, which were near 3.7% of everything screened. Unless noted, the rule behind the calls is not given here.

SMILES	KCNK3 inh	Kir21 block	KCNK9 inh-1	KCNQ1 pot	KCNQ1 block	hERG protect	hERG inh	KCNK9 inh-2	Kir21 ephys inh	KCNK9 block conf	Kir2-1 spec	KCNK9 uninduced	others
CC(C)O/C(=N\S(=O)(=O)c1ccc(Cl)cc1)c1ccccc1	i	-8.3*	i	i	i	-15	i	i	17%*	nt	nt	nt
Cc1ccc(-c2nc3ccccn3c2NCc2ccc3c(c2)OCO3)cc1	-9.9*	-7.1*	-17*	i	10*	-44	63%*	56%*	i	52%*	i	i	KCNQ1 inh valid=118*;CHO Tl flux=0.39;KCNQ1 APC inh=i;KCNQ2 inh=113%*;KCNQ1-KCNE1 inh=188%*;KCNK3 inh conf=143*;KCNK3 uninduced=i
CCOC(=O)CSc1nc(Cc2ccccc2)nc2ccccc12	i	-6*	-13*	i	i	-12	i	i	32%*	36%*	i	i	KCNK3 inh conf=96*;KCNK3 uninduced=i
O=C(CCc1c[nH]c2ccccc12)OCc1ccc(Br)cc1	i	-0.26	i	i	i	-3	nt	nt	nt	nt	nt	nt
COc1cccc(C(C)NC(=S)NCc2ccc(Cl)cc2)c1 (stereo not given)	i	-7.8*	i	i	8*	-20	i	i	31%*	nt	nt	nt	KCNQ1 inh valid=0;CHO Tl flux=0.52;KCNQ2 inh=i;KCNQ1-KCNE1 inh=i
O=C(CCN1C(=O)/C(=C/c2ccccc2Cl)SC1=S)Nc1ccccc1C(=O)O	i	-3	i	i	i	-26	nt	nt	nt	i	i	i
OC(CNCc1ccco1)Cn1c2ccccc2c2ccccc21 (stereo not given)	i	-11*	i	i	i	-12	61%*	i	25%*	nt	nt	nt
O=C(O)c1cnn(-c2nc(-c3ccc(Cl)c(Cl)c3)cs2)c1C(F)(F)F	i	3	i	i	i	-4	i	i	i	i	i	i
COc1cccc(OC)c1C(=O)Nc1ccc(N2CCCC2)cc1	i	3	i	i	i	-5	i	i	i	nt	nt	nt
CC(CNC(=O)CN1C(=O)NC2(CCOc3ccccc32)C1=O)c1ccccc1 (stereo not given)	i	nt	nt	nt	nt	nt	nt	nt	nt	nt	nt	nt
O=[N+]([O-])c1cccc(-c2csc(Nc3ccccc3)n2)c1	-14*	2.8	i	i	i	-33	i	i	i	nt	nt	nt	KCNK3 inh conf=124*;KCNK3 uninduced=0.14*
Cc1cc(C)c(C)c(OCCCCN(C)Cc2ccccc2)c1	i	-7.3*	i	i	i	-6	i	i	8.7%*	i	46%*	i
O=Cc1cc(N=Nc2cccc(C(=O)O)c2)ccc1O	i	1.4	i	i	i	-17	nt	nt	nt	nt	nt	nt
Cn1c(=O)c2nc(NCc3ccccc3)sc2n(C)c1=O	i	nt	nt	nt	nt	nt	nt	nt	nt	nt	nt	nt
CCCCn1c(N)c(N(CCOC)C(=O)COC(=O)CCOc2ccccc2)c(=O)[nH]c1=O	i	0.06	i	i	i	-6	i	i	?	nt	nt	nt
COC(=O)NCc1ccc2c(c1)OCO2	i	1.4	i	i	i	-8	nt	nt	nt	nt	nt	nt
